Measurements from ChEMBL document CHEMBL4392821.
Activity calls are given as the source filed them. No cut-off for these calls is given here. Square brackets hold non-standard residues; d marks the D form. Peptide text beside a SMILES is read from it. * marks the point of attachment. ξ: configuration not given here. X1 = CCCCCCCCCCCCCCCC(=O)OCC(C*)OC(=O)CCCCCCCCCCCCCCC; Palmitoyl = CCCCCCCCCCCCCCCC(=O)*; ξC = NC(CS)C(=O)O

How the values were obtained:
Homo sapiens [1] = species on record: Homo sapiens; assay: Agonist activity at human TLR2/TLR1 F312A mutant expressed in HEK293T cells coexpressing NF-kappaB-driven luciferase reporter at 50 ng/ml after 6 hrs by luciferase reporter gene assay; type: cell-based
Outline: (§1)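 HEK293T cells stably carrying an NF-κB-driven luciferase reporter, in DMEM, were plated 18 h before transfection. They were co-transfected by lipofection with WT or point-mutant human TLR(2–1) and TLR(1–2) ectodomain/TIR-swap chimeras, and expression was checked by immunoblot. After 24 h, cells were stimulated for 6 h with 100 nM agonist or 20 or 50 ng/mL Pam3CSK4, then lysed for a luciferase read-out.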

Homo sapiens [2] = species on record: Homo sapiens; assay: Agonist activity at human TLR2/TLR1 W258A mutant expressed in HEK293T cells coexpressing NF-kappaB-driven luciferase reporter at 50 ng/ml after 6 hrs by luciferase reporter gene assay; type: cell-based; outline: as §1
[3] = biological target: T1, Toll-like receptor 1 (Homo sapiens) (UniProt Q15399); assay: Induction of human TLR1 homodimerization expressed in insect Hi5 cells by size exclusion chromatography
T1 sequence (whole entry): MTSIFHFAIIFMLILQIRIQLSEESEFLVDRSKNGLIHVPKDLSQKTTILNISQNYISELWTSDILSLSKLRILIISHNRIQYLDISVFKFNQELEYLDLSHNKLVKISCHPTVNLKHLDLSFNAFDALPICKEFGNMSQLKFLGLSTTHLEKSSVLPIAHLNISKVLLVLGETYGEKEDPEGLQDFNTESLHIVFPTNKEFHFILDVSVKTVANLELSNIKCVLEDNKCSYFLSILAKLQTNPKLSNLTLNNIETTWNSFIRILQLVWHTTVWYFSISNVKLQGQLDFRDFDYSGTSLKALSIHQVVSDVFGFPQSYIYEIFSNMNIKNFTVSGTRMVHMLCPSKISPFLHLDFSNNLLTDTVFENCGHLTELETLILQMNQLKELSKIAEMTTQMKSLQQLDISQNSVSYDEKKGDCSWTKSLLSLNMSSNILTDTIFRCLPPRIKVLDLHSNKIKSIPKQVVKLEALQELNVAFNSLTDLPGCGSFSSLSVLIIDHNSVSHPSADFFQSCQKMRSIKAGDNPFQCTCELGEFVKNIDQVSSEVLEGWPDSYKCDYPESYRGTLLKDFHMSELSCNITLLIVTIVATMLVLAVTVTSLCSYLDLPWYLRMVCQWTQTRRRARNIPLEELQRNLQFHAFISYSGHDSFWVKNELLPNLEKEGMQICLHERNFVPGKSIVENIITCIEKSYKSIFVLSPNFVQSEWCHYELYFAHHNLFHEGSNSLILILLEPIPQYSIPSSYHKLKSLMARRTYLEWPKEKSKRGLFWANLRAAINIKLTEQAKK
Outline: (§2)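 Human TLR1 and TLR2 ectodomains were made in Hi5 insect cells, partially deglycosylated, and had the protein A tag cleaved by thrombin before purification. Protein at 1 μM (each alone, or both together) was incubated with 30 μM ligand in 25 mM HEPES pH 8.0, 150 mM NaCl, 10% DMSO for 4 h at room temperature. Dimer formation was then analysed by analytical gel filtration on Superdex 200.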

Homo sapiens [4] = species on record: Homo sapiens; assay: Agonist activity at human TLR2/TLR1 Y320A mutant expressed in HEK293T cells coexpressing NF-kappaB-driven luciferase reporter at 50 ng/ml after 6 hrs by luciferase reporter gene assay; type: cell-based; outline: as §1
Homo sapiens [5] = species on record: Homo sapiens; assay: Agonist activity at human TLR1/TLR2 Y332A mutant expressed in HEK293T cells coexpressing NF-kappaB-driven luciferase reporter at 20 ng/ml after 6 hrs by luciferase reporter gene assay; type: cell-based; outline: as §1
[6] = biological target: Toll-like receptor 2 (Homo sapiens) (UniProt O60603); assay: Induction of human TLR2 homodimerization expressed in insect Hi5 cells by size exclusion chromatography; outline: as §2
Homo sapiens [7] = species on record: Homo sapiens; assay: Agonist activity at human TLR2/TLR1 V339A mutant expressed in HEK293T cells coexpressing NF-kappaB-driven luciferase reporter at 50 ng/ml after 6 hrs by luciferase reporter gene assay; type: cell-based; outline: as §1
[8] = biological target: T2, Toll-like receptor 1/2 (Homo sapiens) (UniProt O60603+Q15399); assay: Induction of human TLR2/TLR1 heterodimerization expressed in insect Hi5 cells by size exclusion chromatography; outline: as §2
Homo sapiens [9] = species on record: Homo sapiens; assay: Agonist activity at human TLR1/TLR2 D327A mutant expressed in HEK293T cells coexpressing NF-kappaB-driven luciferase reporter at 20 ng/ml after 6 hrs by luciferase reporter gene assay; type: cell-based; outline: as §1
Homo sapiens [10] = species on record: Homo sapiens; assay: Agonist activity at human TLR1/TLR2 Y376 mutant expressed in HEK293T cells coexpressing NF-kappaB-driven luciferase reporter at 20 ng/ml after 6 hrs by luciferase reporter gene assay; type: cell-based; outline: as §1
Homo sapiens [11] = species on record: Homo sapiens; assay: Agonist activity at human TLR1/TLR2 V348A mutant expressed in HEK293T cells coexpressing NF-kappaB-driven luciferase reporter at 20 ng/ml after 6 hrs by luciferase reporter gene assay; type: cell-based; outline: as §1
Homo sapiens [12] = species on record: Homo sapiens; assay: Agonist activity at human TLR1/TLR2 L350A mutant expressed in HEK293T cells coexpressing NF-kappaB-driven luciferase reporter at 20 ng/ml after 6 hrs by luciferase reporter gene assay; type: cell-based; outline: as §1
Homo sapiens [13] = species on record: Homo sapiens; assay: Agonist activity at human TLR2/TLR1 H340A mutant expressed in HEK293T cells coexpressing NF-kappaB-driven luciferase reporter at 50 ng/ml after 6 hrs by luciferase reporter gene assay; type: cell-based; outline: as §1
Homo sapiens [14] = species on record: Homo sapiens; assay: Agonist activity at human TLR1/TLR2 F349A mutant expressed in HEK293T cells coexpressing NF-kappaB-driven luciferase reporter at 20 ng/ml after 6 hrs by luciferase reporter gene assay; type: cell-based; outline: as §1
Homo sapiens [15] = species on record: Homo sapiens; assay: Agonist activity at human TLR1/TLR2 Y325A mutant expressed in HEK293T cells coexpressing NF-kappaB-driven luciferase reporter at 20 ng/ml after 6 hrs by luciferase reporter gene assay; type: cell-based; outline: as §1
Homo sapiens [16] = species on record: Homo sapiens; assay: Agonist activity at human TLR1/TLR2 L328A mutant expressed in HEK293T cells coexpressing NF-kappaB-driven luciferase reporter at 20 ng/ml after 6 hrs by luciferase reporter gene assay; type: cell-based; outline: as §1
Homo sapiens [17] = species on record: Homo sapiens; assay: Agonist activity at human TLR2/TLR1 F314A mutant expressed in HEK293T cells coexpressing NF-kappaB-driven luciferase reporter at 50 ng/ml after 6 hrs by luciferase reporter gene assay; type: cell-based; outline: as §1
Homo sapiens [18] = species on record: Homo sapiens; assay: Agonist activity at human TLR1/TLR2 Y323A mutant expressed in HEK293T cells coexpressing NF-kappaB-driven luciferase reporter at 20 ng/ml after 6 hrs by luciferase reporter gene assay; type: cell-based; outline: as §1
Homo sapiens [19] = species on record: Homo sapiens; assay: Agonist activity at human TLR2/TLR1 I319A mutant expressed in HEK293T cells coexpressing NF-kappaB-driven luciferase reporter at 50 ng/ml after 6 hrs by luciferase reporter gene assay; type: cell-based; outline: as §1
[20] = biological target: T2, Toll-like receptor 1/2 (Homo sapiens); assay: Antagonist activity at TLR2/TLR1 in human THP1 cells assessed as reduction in diprovoci-induced TNF production at 50 uM pre-incubated for 1 hr before diprovocim stimulation for 4 hrs by ELISA method; type: cell-based
[21] = biological target: T2, Toll-like receptor 1/2 (Homo sapiens); assay: Antagonist activity at TLR2/TLR1 in human THP1 cells assessed as reduction in diprovoci-induced TNF production at 5 uM pre-incubated for 1 hr before diprovocim stimulation for 4 hrs by ELISA method; type: cell-based
Homo sapiens [22] = species on record: Homo sapiens; assay: Agonist activity at human TLR1/TLR2 Y323A mutant expressed in HEK293T cells coexpressing NF-kappaB-driven luciferase reporter at 100 nM after 6 hrs by luciferase reporter gene assay; type: cell-based; outline: as §1
Homo sapiens [23] = species on record: Homo sapiens; assay: Agonist activity at human TLR1/TLR2 Y332A mutant expressed in HEK293T cells coexpressing NF-kappaB-driven luciferase reporter at 100 nM after 6 hrs by luciferase reporter gene assay; type: cell-based; outline: as §1
Homo sapiens [24] = species on record: Homo sapiens; assay: Agonist activity at human TLR1/TLR2 L350A mutant expressed in HEK293T cells coexpressing NF-kappaB-driven luciferase reporter at 100 nM after 6 hrs by luciferase reporter gene assay; type: cell-based; outline: as §1
Homo sapiens [25] = species on record: Homo sapiens; assay: Agonist activity at human TLR2/TLR1 Y320A mutant expressed in HEK293T cells coexpressing NF-kappaB-driven luciferase reporter at 100 nM after 6 hrs by luciferase reporter gene assay; type: cell-based; outline: as §1
Homo sapiens [26] = species on record: Homo sapiens; assay: Agonist activity at human TLR1/TLR2 D327A mutant expressed in HEK293T cells coexpressing NF-kappaB-driven luciferase reporter at 100 nM after 6 hrs by luciferase reporter gene assay; type: cell-based; outline: as §1
Homo sapiens [27] = species on record: Homo sapiens; assay: Agonist activity at human TLR1/TLR2 F349A mutant expressed in HEK293T cells coexpressing NF-kappaB-driven luciferase reporter at 100 nM after 6 hrs by luciferase reporter gene assay; type: cell-based; outline: as §1
Homo sapiens [28] = species on record: Homo sapiens; assay: Agonist activity at human TLR1/TLR2 V348A mutant expressed in HEK293T cells coexpressing NF-kappaB-driven luciferase reporter at 100 nM after 6 hrs by luciferase reporter gene assay; type: cell-based; outline: as §1
Homo sapiens [29] = species on record: Homo sapiens; assay: Agonist activity at human TLR2/TLR1 W258A mutant expressed in HEK293T cells coexpressing NF-kappaB-driven luciferase reporter at 100 nM after 6 hrs by luciferase reporter gene assay; type: cell-based; outline: as §1
Homo sapiens [30] = species on record: Homo sapiens; assay: Agonist activity at human TLR1/TLR2 Y376 mutant expressed in HEK293T cells coexpressing NF-kappaB-driven luciferase reporter at 100 nM after 6 hrs by luciferase reporter gene assay; type: cell-based; outline: as §1
Homo sapiens [31] = species on record: Homo sapiens; assay: Agonist activity at human TLR2/TLR1 F312A mutant expressed in HEK293T cells coexpressing NF-kappaB-driven luciferase reporter at 100 nM after 6 hrs by luciferase reporter gene assay; type: cell-based; outline: as §1
Homo sapiens [32] = species on record: Homo sapiens; assay: Agonist activity at human TLR2/TLR1 V339A mutant expressed in HEK293T cells coexpressing NF-kappaB-driven luciferase reporter at 100 nM after 6 hrs by luciferase reporter gene assay; type: cell-based; outline: as §1
Homo sapiens [33] = species on record: Homo sapiens; assay: Agonist activity at human TLR2/TLR1 I319A mutant expressed in HEK293T cells coexpressing NF-kappaB-driven luciferase reporter at 100 nM after 6 hrs by luciferase reporter gene assay; type: cell-based; outline: as §1
Homo sapiens [34] = species on record: Homo sapiens; assay: Agonist activity at human TLR2/TLR1 H340A mutant expressed in HEK293T cells coexpressing NF-kappaB-driven luciferase reporter at 100 nM after 6 hrs by luciferase reporter gene assay; type: cell-based; outline: as §1
Homo sapiens [35] = species on record: Homo sapiens; assay: Agonist activity at human TLR2/TLR1 F314A mutant expressed in HEK293T cells coexpressing NF-kappaB-driven luciferase reporter at 100 nM after 6 hrs by luciferase reporter gene assay; type: cell-based; outline: as §1
Homo sapiens [36] = species on record: Homo sapiens; assay: Agonist activity at human TLR1/TLR2 L328A mutant expressed in HEK293T cells coexpressing NF-kappaB-driven luciferase reporter at 100 nM after 6 hrs by luciferase reporter gene assay; type: cell-based; outline: as §1
Homo sapiens [37] = species on record: Homo sapiens; assay: Agonist activity at human TLR1/TLR2 Y325A mutant expressed in HEK293T cells coexpressing NF-kappaB-driven luciferase reporter at 100 nM after 6 hrs by luciferase reporter gene assay; type: cell-based; outline: as §1

Chain of Toll-like receptor 2 (Homo sapiens) (O60603 whole entry): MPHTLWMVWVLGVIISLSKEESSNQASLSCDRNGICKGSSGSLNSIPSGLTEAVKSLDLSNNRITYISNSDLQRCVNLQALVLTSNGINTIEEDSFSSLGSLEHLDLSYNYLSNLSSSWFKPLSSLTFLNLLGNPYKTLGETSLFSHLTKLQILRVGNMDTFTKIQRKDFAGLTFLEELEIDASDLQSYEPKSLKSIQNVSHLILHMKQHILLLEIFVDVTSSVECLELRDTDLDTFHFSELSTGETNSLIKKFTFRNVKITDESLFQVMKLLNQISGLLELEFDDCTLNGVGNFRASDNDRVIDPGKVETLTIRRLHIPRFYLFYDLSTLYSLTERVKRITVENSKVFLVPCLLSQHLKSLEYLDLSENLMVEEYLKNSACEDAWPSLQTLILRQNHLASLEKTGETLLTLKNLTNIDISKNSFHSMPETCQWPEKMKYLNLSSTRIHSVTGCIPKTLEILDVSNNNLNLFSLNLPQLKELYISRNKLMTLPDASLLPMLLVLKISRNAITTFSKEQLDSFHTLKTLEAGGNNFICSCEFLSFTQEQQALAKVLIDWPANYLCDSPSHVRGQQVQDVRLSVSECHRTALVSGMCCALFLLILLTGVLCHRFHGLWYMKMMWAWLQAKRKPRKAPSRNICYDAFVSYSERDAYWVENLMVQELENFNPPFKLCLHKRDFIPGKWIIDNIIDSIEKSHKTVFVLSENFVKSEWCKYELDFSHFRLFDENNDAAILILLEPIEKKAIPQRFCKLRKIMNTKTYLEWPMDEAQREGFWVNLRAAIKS

CCCCCCCCCCCCCCCC(=O)NC(CSCC(COC(=O)CCCCCCCCCCCCCCC)OC(=O)CCCCCCCCCCCCCCC)C(=O)N[C@@H](CO)C(=O)N[C@@H](CCCCN)C(=O)N[C@@H](CCCCN)C(=O)N[C@@H](CCCCN)C(=O)N[C@@H](CCCCN)C(=O)O (stereo partly drawn) (Palmitoyl-[ξC](X1)SKKKK-OH)
Activity (Homo sapiens [1]): inactive
Activity (Homo sapiens [2]): inactive
Activity [3]: inactive
Activity (Homo sapiens [4]): inactive
Activity (Homo sapiens [5]): inactive
Activity [6]: inactive
Activity (Homo sapiens [7]): inactive
Activity [8]: Active
Activity (Homo sapiens [9]): inactive
Activity (Homo sapiens [10]): inactive
Activity (Homo sapiens [11]): inactive
Activity (Homo sapiens [12]): inactive
Activity (Homo sapiens [13]): inactive
Activity (Homo sapiens [14]): inactive
Activity (Homo sapiens [15]): inactive
Activity (Homo sapiens [16]): inactive
Activity (Homo sapiens [17]): inactive
Activity (Homo sapiens [18]): inactive
Activity (Homo sapiens [19]): inactive

O=C(N[C@H]1C[C@@H]1c1ccccc1)[C@@H]1CN(C(=O)c2ccccc2)C[C@H]1C(=O)N[C@H]1C[C@@H]1c1ccccc1
inhibition [20]: Active
inhibition [21]: Active

O=C(N[C@H]1C[C@@H]1c1ccccc1)[C@@H]1CN(C(=O)c2ccc(C(=O)N3C[C@@H](C(=O)N[C@H]4C[C@@H]4c4ccccc4)[C@H](C(=O)N[C@H]4C[C@@H]4c4ccccc4)C3)cc2)C[C@H]1C(=O)N[C@H]1C[C@@H]1c1ccccc1
Activity (Homo sapiens [22]): inactive
Activity [3]: inactive
Activity (Homo sapiens [23]): Active
Activity (Homo sapiens [24]): Active
Activity (Homo sapiens [25]): inactive
Activity (Homo sapiens [26]): Active
Activity (Homo sapiens [27]): inactive
Activity (Homo sapiens [28]): inactive
Activity (Homo sapiens [29]): inactive
Activity (Homo sapiens [30]): Active
Activity (Homo sapiens [31]): Active
Activity (Homo sapiens [32]): inactive
Activity (Homo sapiens [33]): inactive
Activity (Homo sapiens [34]): inactive
Activity (Homo sapiens [35]): Active
Activity (Homo sapiens [36]): Active
Activity (Homo sapiens [37]): inactive
